Test results published in the M2OR odorant receptor database.
Where a chain is given by its changes, count along the chain named.

Columns and labels:
Conditions in all cases: stereoisomer not certain
[1] = test system: T1, O56A4 I247V
T1 sequence (whole entry): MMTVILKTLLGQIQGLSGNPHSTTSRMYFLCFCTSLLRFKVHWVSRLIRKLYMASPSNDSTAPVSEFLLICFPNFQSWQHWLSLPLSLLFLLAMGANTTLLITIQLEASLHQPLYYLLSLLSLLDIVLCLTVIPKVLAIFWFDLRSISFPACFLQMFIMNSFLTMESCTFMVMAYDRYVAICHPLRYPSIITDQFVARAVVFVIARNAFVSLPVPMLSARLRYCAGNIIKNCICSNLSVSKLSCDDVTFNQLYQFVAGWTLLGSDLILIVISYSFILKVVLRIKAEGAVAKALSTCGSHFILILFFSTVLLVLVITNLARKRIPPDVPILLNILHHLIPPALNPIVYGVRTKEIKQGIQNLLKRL
Method in brief: (§1)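 Each receptor–molecule pair is labelled responsive or non-responsive (inactive) according to whether the original authors judged the measured signal statistically different from baseline. The data were taken from the main text and supplementary material of published papers and checked for typos and inconsistencies. Assay methods differed by source, with transient luciferase assays in mammalian cell lines being common.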

[2] = test system: T2, O56A4
T2 sequence (whole entry): T1 sequence (whole entry) with V247I
Method in brief: as §1

[3] = test system: T3, O56A5 V104L
T3 sequence (whole entry): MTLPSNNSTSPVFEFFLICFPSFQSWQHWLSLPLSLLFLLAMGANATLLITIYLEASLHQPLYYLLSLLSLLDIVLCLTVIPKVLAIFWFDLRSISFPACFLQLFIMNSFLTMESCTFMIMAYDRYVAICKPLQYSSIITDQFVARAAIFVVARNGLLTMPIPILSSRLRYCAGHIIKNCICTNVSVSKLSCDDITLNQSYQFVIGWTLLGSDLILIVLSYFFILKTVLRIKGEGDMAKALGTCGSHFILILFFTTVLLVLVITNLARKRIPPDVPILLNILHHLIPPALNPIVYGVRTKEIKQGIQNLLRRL
Method in brief: as §1

[4] = test system: T4, O56B1 C106R L214F
T4 sequence (whole entry): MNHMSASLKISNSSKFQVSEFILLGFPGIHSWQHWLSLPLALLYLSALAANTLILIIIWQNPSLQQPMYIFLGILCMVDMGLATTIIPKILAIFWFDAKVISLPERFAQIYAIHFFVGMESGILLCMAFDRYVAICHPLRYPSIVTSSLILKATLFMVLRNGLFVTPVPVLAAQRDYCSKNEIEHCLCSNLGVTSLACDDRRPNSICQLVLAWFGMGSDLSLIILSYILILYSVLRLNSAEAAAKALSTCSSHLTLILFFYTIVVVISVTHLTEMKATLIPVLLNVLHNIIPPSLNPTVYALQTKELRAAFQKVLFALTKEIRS
Method in brief: as §1

[5] = test system: T5, O56B1 L214F
T5 sequence (whole entry): T4 sequence (whole entry) with R106C
Method in brief: as §1

[6] = test system: T6, O56B4
T6 sequence (whole entry): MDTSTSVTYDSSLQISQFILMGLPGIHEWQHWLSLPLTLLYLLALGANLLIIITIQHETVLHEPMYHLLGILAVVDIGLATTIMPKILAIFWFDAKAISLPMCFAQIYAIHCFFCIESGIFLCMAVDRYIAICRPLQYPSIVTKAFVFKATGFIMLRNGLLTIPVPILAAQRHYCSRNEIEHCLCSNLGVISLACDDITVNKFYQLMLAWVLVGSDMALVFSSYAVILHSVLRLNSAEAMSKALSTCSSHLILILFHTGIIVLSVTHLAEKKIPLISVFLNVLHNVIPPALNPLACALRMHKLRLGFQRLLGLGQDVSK
Method in brief: as §1

[7] = test system: T7, O5AC2
T7 sequence (whole entry): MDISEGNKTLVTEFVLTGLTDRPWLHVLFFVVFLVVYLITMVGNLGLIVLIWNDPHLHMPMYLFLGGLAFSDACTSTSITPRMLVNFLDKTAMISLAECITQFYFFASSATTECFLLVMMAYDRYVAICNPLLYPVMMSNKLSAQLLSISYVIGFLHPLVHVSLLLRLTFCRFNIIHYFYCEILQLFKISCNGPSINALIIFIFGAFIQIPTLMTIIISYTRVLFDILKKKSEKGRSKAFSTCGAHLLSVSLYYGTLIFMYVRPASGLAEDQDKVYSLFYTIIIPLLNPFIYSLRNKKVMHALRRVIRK
Method in brief: as §1

[8] = test system: T8, O5AK2 M92I
T8 sequence (whole entry): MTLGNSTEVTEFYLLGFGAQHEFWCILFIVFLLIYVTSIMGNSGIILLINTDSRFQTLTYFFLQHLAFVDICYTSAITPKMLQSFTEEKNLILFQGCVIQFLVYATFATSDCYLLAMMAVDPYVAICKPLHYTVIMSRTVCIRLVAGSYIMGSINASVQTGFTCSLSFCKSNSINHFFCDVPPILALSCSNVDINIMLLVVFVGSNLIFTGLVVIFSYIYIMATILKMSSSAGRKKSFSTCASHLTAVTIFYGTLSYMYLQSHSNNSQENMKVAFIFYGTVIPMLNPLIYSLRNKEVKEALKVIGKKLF
Method in brief: as §1

[9] = test system: T9, O5AN1 C142Y L289F
T9 sequence (whole entry): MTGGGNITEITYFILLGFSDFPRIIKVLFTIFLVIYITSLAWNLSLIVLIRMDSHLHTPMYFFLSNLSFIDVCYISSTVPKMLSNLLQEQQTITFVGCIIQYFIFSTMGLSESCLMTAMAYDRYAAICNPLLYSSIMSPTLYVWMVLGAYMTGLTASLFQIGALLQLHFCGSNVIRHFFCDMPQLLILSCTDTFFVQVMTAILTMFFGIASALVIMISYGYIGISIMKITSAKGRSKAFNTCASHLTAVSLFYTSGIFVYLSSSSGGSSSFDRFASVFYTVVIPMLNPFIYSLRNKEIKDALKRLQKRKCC
Method in brief: as §1

[10] = test system: T10, O5AN1 L289F
T10 sequence (whole entry): T9 sequence (whole entry) with Y142C
Method in brief: as §1

[11] = test system: T11, O5AP2 A105T
T11 sequence (whole entry): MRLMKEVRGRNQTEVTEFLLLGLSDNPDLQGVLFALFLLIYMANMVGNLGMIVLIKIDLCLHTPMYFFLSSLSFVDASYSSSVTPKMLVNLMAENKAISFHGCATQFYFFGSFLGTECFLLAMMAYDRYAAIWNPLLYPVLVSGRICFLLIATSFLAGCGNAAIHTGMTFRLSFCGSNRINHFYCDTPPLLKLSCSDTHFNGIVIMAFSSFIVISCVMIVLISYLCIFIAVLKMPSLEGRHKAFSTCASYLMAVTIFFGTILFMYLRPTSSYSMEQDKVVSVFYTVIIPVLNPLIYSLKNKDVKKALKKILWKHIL
Method in brief: as §1

[12] = test system: T12, O5AU1
T12 sequence (whole entry): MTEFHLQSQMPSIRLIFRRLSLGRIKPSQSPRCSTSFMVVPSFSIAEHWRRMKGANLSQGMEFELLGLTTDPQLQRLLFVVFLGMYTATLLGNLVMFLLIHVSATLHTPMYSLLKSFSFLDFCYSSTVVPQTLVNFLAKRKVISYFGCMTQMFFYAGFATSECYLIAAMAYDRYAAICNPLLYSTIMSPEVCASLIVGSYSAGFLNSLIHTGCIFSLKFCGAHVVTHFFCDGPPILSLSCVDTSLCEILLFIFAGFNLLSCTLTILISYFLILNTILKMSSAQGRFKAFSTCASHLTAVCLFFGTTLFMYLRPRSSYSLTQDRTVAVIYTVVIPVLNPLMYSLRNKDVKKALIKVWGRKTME
Method in brief: as §1

[13] = test system: T13, O5H14
T13 sequence (whole entry): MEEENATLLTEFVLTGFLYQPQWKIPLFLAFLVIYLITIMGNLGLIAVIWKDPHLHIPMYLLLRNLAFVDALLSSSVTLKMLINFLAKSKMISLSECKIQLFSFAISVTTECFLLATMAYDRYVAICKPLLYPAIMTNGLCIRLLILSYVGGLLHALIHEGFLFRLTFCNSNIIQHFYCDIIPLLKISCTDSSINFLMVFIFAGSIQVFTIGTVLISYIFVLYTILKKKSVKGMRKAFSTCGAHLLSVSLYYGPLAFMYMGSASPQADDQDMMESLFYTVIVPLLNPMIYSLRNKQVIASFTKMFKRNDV
Method in brief: as §1

[14] = test system: T14, O5H15 V108I S148T T167S
T14 sequence (whole entry): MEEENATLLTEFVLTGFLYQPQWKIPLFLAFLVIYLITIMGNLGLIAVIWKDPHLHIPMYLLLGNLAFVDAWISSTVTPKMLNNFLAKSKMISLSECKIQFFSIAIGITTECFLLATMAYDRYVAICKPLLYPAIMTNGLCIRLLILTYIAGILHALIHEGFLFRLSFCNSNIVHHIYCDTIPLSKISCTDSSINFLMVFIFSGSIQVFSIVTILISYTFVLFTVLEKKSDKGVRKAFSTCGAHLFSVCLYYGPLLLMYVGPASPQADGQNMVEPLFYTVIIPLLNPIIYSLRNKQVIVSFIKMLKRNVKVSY
Method in brief: as §1

[15] = test system: T15, O6C65 T222A
T15 sequence (whole entry): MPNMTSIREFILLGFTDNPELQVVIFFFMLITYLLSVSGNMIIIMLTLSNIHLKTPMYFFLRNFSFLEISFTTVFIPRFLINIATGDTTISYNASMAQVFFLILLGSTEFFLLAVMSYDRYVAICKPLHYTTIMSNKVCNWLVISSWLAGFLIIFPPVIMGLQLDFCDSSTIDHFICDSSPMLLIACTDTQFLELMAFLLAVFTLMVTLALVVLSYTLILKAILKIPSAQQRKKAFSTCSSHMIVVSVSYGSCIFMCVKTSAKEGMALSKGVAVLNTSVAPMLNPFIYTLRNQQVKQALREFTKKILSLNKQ
Method in brief: as §1

[16] = test system: T16, O6C70 L181P
T16 sequence (whole entry): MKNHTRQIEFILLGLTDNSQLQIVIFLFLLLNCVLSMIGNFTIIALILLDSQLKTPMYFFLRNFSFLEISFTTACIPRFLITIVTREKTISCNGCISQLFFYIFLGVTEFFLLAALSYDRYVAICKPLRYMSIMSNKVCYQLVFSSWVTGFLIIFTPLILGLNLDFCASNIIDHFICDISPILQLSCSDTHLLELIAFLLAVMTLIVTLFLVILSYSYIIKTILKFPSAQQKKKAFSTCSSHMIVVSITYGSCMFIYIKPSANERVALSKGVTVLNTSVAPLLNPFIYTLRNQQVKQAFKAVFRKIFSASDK
Method in brief: as §1

[17] = test system: T17, O7E24 S193F P242S
T17 sequence (whole entry): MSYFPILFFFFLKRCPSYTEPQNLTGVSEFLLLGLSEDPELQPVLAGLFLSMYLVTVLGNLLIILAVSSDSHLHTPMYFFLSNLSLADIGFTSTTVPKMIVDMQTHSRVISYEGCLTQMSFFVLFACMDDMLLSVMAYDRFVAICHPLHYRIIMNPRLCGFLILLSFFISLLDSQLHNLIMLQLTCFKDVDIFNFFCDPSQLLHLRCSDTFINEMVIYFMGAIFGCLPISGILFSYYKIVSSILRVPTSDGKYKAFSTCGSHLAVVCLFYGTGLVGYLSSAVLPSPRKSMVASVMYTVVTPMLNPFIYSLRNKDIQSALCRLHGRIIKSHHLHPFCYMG
Method in brief: as §1

[18] = test system: T18, O7E24
T18 sequence (whole entry): T17 sequence (whole entry) with F193S
Method in brief: as §1

[19] = molecular target: T19, OR10A2 (Homo sapiens) (UniProt Q9H208)
T19 sequence (whole entry): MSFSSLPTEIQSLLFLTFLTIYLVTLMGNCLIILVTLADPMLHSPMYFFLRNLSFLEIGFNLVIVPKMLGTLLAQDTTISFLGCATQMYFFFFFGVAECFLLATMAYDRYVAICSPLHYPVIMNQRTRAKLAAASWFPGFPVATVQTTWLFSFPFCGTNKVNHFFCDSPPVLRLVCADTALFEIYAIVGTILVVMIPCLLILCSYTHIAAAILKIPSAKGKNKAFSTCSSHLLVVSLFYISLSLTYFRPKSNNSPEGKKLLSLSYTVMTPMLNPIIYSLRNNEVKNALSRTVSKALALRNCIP
Method in brief: as §1

[20] = test system: T20, O5AN1
T20 sequence (whole entry): T9 sequence (whole entry) with K26T, Y142C, F159S, C190S, Q197R, V214I, Y221S, F289L, K309R
Method in brief: as §1

Measured: odorant receptor agonist call

CCCC(S)CCOC(C)=O (centres undefined)
not listed: [20]
inactive: all other assays above

CC1=NC(C)C(C)S1 (centres undefined)
not listed: [20]
inactive: all other assays above

O=C1CCCCCCCCC1
inactive: [20]

C1CCCCCCCCCCCCCC1
inactive: [20]

CC1CCCCCCCCCCCC(=O)C1 (centres undefined)
active: [20]

CC1CCCCCCCCCCCCC(=O)C1 (centres undefined)
active: [20]
inactive: [19]

CC1C(C)(C)C2=C(C(=O)CCC2)C1(C)C (centres undefined)
inactive: [20]

CCCCCC(=O)C(C)C(C)=O (centres undefined)
inactive: [19]

OC1CCCCCCCCCCCCCC1
active: [20]

O=C1CCCC=CCCCCCCCCCC1
active: [20]

CCC(=O)OCC(C)(C)OC(C)C1CCCC(C)(C)C1 (centres undefined)
inactive: [20]

CCCCC(S)C(C)CO (centres undefined)
inactive: [19]
